These results are taken from ChEMBL document CHEMBL3627606, “Development of Novel, CNS Penetrant Positive Allosteric Modulators for the Metabotropic Glutamate Receptor Subtype 1 (mGlu1), Based on an N-(3-Chloro-4-(1,3-dioxoisoindolin-2-yl)phenyl)-3-methylfuran-2-carboxamide Scaffold, That Potentiate Wild Type and Mutant mGlu1 Receptors Found in …” (J Med Chem, 2015).

In series [1] the target is T1, Metabotropic glutamate receptor 1 (Homo sapiens, UniProt Q13255). The experiment in a line: Negative allosteric modulation of human mGlu1 receptor in HEK293 cells assessed as potentiation of glutamate-induced calcium mobiliztion by Fluo-4AM dye based fluorescence analysis. The format is functional, cell-based.
Target sequence in this assay (Q13255 whole entry): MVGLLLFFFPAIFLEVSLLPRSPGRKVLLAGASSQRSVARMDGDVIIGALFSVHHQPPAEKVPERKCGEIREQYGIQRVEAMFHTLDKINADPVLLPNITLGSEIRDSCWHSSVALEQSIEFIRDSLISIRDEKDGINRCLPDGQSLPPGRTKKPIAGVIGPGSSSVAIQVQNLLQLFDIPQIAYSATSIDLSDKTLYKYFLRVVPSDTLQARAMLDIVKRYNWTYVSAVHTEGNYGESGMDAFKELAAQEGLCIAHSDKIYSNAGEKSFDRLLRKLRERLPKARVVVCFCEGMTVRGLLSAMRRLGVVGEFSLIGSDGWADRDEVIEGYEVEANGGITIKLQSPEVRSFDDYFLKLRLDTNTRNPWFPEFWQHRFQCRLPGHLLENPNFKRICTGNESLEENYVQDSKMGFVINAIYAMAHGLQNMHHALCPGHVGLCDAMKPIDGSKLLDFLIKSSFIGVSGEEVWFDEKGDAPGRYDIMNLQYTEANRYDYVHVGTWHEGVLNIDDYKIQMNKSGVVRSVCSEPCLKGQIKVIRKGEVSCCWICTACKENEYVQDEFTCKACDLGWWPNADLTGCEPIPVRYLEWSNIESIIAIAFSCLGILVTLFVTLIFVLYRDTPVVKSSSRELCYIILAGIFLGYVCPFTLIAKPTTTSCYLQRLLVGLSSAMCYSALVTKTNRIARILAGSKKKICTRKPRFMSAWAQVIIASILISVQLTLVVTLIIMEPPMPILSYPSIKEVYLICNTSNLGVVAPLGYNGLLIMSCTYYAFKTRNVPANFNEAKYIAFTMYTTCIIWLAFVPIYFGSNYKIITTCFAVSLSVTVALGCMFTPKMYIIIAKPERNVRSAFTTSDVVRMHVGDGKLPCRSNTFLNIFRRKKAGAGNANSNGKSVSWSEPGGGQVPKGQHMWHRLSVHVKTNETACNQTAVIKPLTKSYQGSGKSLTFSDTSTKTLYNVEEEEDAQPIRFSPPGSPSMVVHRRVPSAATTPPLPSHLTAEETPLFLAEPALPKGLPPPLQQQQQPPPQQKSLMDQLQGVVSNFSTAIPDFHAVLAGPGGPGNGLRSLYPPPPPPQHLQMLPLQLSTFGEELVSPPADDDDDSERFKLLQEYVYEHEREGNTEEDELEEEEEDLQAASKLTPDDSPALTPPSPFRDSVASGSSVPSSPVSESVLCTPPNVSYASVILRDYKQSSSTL
A further series has as its system Rattus norvegicus. The experiment in a line: Volume of distribution at steady state in Sprague-Dawley rat at 0.2 mg/kg, iv by LC-MS/MS analysis. Conditions: in vivo.
Another series concerns the target T2, Cytochrome P450 1A2 (Homo sapiens, UniProt P05177).
T2 sequence (P05177 whole entry): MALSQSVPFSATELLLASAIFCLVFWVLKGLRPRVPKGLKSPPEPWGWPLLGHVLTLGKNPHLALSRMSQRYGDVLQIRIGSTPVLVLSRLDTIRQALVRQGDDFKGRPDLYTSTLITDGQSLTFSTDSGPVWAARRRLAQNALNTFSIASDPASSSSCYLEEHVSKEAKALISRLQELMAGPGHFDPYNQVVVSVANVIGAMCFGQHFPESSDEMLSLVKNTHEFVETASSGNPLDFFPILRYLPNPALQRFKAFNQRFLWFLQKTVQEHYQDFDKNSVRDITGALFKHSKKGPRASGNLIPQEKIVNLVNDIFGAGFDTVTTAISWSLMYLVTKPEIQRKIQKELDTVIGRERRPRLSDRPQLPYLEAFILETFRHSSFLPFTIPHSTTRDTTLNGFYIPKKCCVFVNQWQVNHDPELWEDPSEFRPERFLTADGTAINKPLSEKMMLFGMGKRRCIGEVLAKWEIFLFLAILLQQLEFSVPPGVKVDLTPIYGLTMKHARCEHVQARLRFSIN
The experiment in a line: Inhibition of CYP1A2 in human liver microsomes by LC-MS/MS analysis. The format is ADME.

Series [2] has as its target T1, Metabotropic glutamate receptor 1. In words: Agonist activity at human mGlu1 receptor in HEK293 cells assessed as calcium mobilization at 10 uM by Fluo-4AM dye based fluorescence analysis. The format is functional, cell-based.
Target sequence in this assay (Q13255 19-1194 limits assumed): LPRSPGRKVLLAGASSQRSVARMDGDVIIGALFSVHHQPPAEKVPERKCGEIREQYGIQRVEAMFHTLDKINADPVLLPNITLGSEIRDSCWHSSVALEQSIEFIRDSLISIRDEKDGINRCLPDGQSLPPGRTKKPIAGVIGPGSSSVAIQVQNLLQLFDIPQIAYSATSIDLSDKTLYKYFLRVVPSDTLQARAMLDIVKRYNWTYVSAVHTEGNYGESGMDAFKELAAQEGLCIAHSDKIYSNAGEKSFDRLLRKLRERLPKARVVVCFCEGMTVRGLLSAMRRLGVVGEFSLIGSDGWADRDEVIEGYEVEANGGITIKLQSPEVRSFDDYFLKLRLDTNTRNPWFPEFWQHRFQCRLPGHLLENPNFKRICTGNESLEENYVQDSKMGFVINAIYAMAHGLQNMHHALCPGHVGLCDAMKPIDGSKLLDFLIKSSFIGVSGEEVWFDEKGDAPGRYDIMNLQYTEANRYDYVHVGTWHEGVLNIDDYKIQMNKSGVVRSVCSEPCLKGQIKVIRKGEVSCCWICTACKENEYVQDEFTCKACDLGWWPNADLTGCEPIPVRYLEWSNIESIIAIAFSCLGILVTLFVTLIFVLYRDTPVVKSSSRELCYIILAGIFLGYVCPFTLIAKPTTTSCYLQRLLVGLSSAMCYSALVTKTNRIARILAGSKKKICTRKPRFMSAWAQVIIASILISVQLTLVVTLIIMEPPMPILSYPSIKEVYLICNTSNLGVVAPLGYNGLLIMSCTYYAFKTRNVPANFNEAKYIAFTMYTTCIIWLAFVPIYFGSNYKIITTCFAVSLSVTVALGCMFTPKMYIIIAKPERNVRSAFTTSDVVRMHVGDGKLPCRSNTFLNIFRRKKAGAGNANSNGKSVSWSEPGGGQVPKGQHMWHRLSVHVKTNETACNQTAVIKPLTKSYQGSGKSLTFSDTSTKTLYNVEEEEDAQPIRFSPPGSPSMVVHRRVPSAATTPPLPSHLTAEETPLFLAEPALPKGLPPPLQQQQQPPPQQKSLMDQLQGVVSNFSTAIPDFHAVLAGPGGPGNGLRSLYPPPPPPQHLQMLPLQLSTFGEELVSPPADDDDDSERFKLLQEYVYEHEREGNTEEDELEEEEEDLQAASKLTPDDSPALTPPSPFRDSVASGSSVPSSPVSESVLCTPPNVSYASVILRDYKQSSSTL
Series [3] deals with Metabotropic glutamate receptor 2 (Homo sapiens) (UniProt Q14416). The experiment in a line: Positive allosteric modulation of mGlu2 receptor (unknown origin) assessed as potentiation of glutamate-induced response by cell-based assay. In outline: (§1)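 Selectivity counterscreen at the other mGlu subtypes using the standard fold-shift paradigm. Compound was tested at 10 μM against the glutamate concentration-response curve, and the shift of that curve was read.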

Series [4] addresses T3, Metabotropic glutamate receptor 4 (Homo sapiens, UniProt Q14833). The experiment in a line: Positive allosteric modulation of human mGlu4 receptor assessed as potentiation of glutamate-induced calcium mobiliztion by cell based assay relative to PHCCC.
For series [5], the target named is T1, Metabotropic glutamate receptor 1. In words: Positive allosteric modulation of human mGlu1 receptor in HEK293 cells assessed as potentiation of glutamate-induced calcium mobiliztion at 10 uM by Fluo-4AM dye based fluorescence analysis. The format is functional, cell-based.
Target sequence in this assay (Q13255 19-1194 limits assumed): as above
The subject of series [6] is Plasma. The experiment in a line: Drug metabolism in rat plasma assessed as 5-chloro-2-(2-chloro-4-(3-methylfuran-2-carboxamido)phenylcarbamoyl)benzoic acid level at 10 uM after 4 hrs by mass spectrometry. The format is ADME, cell-free.
Series [7] relates to Plasma. In words: Drug metabolism in human plasma assessed as 5-chloro-2-(2-chloro-4-(3-methylfuran-2-carboxamido)phenylcarbamoyl)benzoic acid level at 10 uM after 4 hrs by mass spectrometry. The format is ADME, cell-free.
For series [8], the system named is Plasma. In words: Metabolic stability in rat plasma. The format is ADME, cell-free.
Another series deals with Cytochrome P450 2D6 (Homo sapiens, UniProt P10635). In words: Inhibition of CYP2D6 in human liver microsomes by LC-MS/MS analysis. The format is ADME.
Another series has as its system Brain. The experiment in a line: Drug concentration in C57BL/6 mouse brain at 100 mg/kg, ip administered as single dose. The format is ADME, organism-based. Conditions: in vivo, read-out: Drug uptake.
Series [9] can be described thus: Intrinsic clearance in human liver microsomes at 1 uM by LC-MS/MS analysis. Conditions: read-out: CLH. The format is ADME.
The subject of series [10] is Plasma. The experiment in a line: Drug metabolism in human plasma assessed as N-(4-amino-3-chlorophenyl)-3-methylfuran-2-carboxamide level at 10 uM after 4 hrs by mass spectrometry. The format is ADME, cell-free.
The target in a further series is Cytochrome P450 2C9 (Homo sapiens, UniProt P11712). The experiment in a line: Inhibition of CYP2C9 in human liver microsomes by LC-MS/MS analysis. The format is ADME.
Cytochrome P450 2C9, sequence (P11712 whole entry): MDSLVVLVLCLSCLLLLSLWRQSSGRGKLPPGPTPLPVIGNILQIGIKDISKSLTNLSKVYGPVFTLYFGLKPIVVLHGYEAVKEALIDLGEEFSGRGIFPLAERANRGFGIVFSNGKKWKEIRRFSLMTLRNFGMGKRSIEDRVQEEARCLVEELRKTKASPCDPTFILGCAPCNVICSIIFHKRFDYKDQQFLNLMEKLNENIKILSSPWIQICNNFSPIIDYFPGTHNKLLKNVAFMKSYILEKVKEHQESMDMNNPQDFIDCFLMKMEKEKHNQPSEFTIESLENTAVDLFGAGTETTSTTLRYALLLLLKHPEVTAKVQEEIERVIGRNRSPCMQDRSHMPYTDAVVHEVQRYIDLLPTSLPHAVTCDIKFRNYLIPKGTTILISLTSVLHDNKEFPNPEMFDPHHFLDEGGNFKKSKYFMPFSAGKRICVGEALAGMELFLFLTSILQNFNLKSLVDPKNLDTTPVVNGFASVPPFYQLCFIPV
In series [11] the target is Metabotropic glutamate receptor 3 (Homo sapiens) (UniProt Q14832). In words: Positive allosteric modulation of mGlu3 receptor (unknown origin) assessed as potentiation of glutamate-induced response by cell-based assay. In outline:
as §1

For series [12], the target named is Metabotropic glutamate receptor 7 (Homo sapiens) (UniProt Q14831). In words: Positive allosteric modulation of mGlu7 receptor (unknown origin) assessed as potentiation of glutamate-induced response by cell-based assay. In short, it runs like this:
as §1

For series [13], the target named is Metabotropic glutamate receptor 6 (Homo sapiens) (UniProt O15303). The experiment in a line: Positive allosteric modulation of mGlu6 receptor (unknown origin) assessed as potentiation of glutamate-induced response by cell-based assay. In outline:
as §1

For series [14], the system named is Plasma. The experiment in a line: Drug metabolism in rat plasma assessed as 4-chloro-2-(2-chloro-4-(3-methylfuran-2-carboxamido)phenylcarbamoyl)benzoic acid level at 10 uM after 4 hrs by mass spectrometry. The format is ADME, cell-free.
Series [15] deals with Plasma. The experiment in a line: Drug metabolism in rat plasma assessed as N-(4-amino-3-chlorophenyl)-3-methylfuran-2-carboxamide level at 10 uM after 4 hrs by mass spectrometry. The format is ADME, cell-free.
The nature of series [16]: Plasma clearance in Sprague-Dawley rat at 0.2 mg/kg, iv by LC-MS/MS analysis.
For series [17], the system named is Plasma. The experiment in a line: Drug metabolism in human plasma assessed as 4-chloro-2-(2-chloro-4-(3-methylfuran-2-carboxamido)phenylcarbamoyl)benzoic acid level at 10 uM after 4 hrs by mass spectrometry. The format is ADME, cell-free.
The target of series [18] is Metabotropic glutamate receptor 1 (Rattus norvegicus) (UniProt P23385). The experiment in a line: Positive allosteric modulation of rat mGlu1 receptor assessed as potentiation of glutamate-induced calcium mobiliztion by cell based assay relative to glutamate. The format is functional. In outline: (§2)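 Rat mGlu1 WT calcium mobilization concentration-response curves. EC50 and % Glu Max were derived from the curves.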

The test system of series [19] is Mus musculus. In words: Toxicity in C57BL/6 mouse assessed as seizure activity at 100 mg/kg, ip administered as single dose measured for 3 hrs. The following applies: in vivo. The format is organism-based. In short, it runs like this: (§3)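 Male C57Bl/6 mice (25−30 g) dosed ip in 10% Tween 80 at 10 mL/kg: the mGlu5 ago-PAM at 1 or 3 mg/kg, the mGlu1 PAMs at 100 mg/kg. Behaviour was monitored continuously for 3 h and scored on a modified Racine scale (0−5).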

The next series concerns the target Cytochrome P450 3A4 (Homo sapiens, UniProt P08684). The experiment in a line: Inhibition of CYP3A4 in human liver microsomes by LC-MS/MS analysis. The format is ADME.
The target in series [20] is Metabotropic glutamate receptor 8 (Homo sapiens) (UniProt O00222). In words: Positive allosteric modulation of mGlu8 receptor (unknown origin) assessed as potentiation of glutamate-induced response by cell-based assay. In outline: as §1
Metabotropic glutamate receptor 8 (Homo sapiens), sequence (O00222 whole entry): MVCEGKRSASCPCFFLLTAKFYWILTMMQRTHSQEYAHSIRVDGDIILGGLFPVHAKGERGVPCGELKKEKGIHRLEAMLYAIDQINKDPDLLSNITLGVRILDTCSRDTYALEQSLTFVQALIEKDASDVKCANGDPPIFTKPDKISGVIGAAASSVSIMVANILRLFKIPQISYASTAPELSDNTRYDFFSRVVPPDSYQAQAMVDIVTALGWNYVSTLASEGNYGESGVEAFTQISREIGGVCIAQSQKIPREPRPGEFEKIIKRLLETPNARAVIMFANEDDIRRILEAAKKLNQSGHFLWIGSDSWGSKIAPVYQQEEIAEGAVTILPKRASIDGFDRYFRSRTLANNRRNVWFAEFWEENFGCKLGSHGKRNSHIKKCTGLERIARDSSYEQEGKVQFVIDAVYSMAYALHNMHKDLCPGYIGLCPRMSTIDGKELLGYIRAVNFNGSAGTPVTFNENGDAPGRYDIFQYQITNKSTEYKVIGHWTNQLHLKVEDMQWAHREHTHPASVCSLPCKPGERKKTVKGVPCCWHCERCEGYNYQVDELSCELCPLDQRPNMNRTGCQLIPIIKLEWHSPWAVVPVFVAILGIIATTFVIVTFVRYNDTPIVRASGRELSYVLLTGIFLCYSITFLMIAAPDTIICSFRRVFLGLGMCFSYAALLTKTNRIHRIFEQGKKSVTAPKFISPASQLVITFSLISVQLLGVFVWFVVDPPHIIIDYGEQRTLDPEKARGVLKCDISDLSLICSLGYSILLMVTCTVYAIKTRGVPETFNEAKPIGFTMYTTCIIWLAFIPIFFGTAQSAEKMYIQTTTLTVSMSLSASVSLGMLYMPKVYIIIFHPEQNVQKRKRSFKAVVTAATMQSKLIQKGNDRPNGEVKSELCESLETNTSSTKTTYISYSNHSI
Series [21] deals with T1, Metabotropic glutamate receptor 1. The experiment in a line: Positive allosteric modulation of human mGlu1 receptor in HEK293 cells assessed as potentiation of glutamate-induced calcium mobiliztion by Fluo-4AM dye based fluorescence analysis. The format is functional, cell-based. Conditions: read-out: EC50.
Target sequence in this assay (Q13255 whole entry): as the sequence (Q13255 whole entry) above
Series [22] addresses Metabotropic glutamate receptor 5 (Homo sapiens) (UniProt P41594). The experiment in a line: Positive allosteric modulation of mGlu5 receptor (unknown origin) assessed as potentiation of glutamate-induced response by cell-based assay. In outline:
as §1

Series [23] deals with T3, Metabotropic glutamate receptor 4. The experiment in a line: Positive allosteric modulation of human mGlu4 receptor assessed as potentiation of glutamate-induced calcium mobiliztion by cell based assay. The format is functional.
Series [24] is described as follows: Drug concentration in Sprague-Dawley rat brain at 0.2 mg/kg, iv after 0.25 hrs by LC-MS/MS analysis. The following applies: read-out: Drug uptake.
The nature of series [25]: Ratio of drug level in brain to plasma of Sprague-Dawley rat at 0.2 mg/kg, iv after 0.25 hrs by LC-MS/MS analysis. The following applies: read-out: BPR.
A short description of series [26]: Half life in Sprague-Dawley rat at 0.2 mg/kg, iv by LC-MS/MS analysis. Conditions: in vivo.
Series [27] concerns the target Metabotropic glutamate receptor 1 (Rattus norvegicus, UniProt P23385). The experiment in a line: Positive allosteric modulation of rat mGlu1 receptor assessed as potentiation of glutamate-induced calcium mobiliztion by cell based assay. The format is functional. In short, it runs like this: as §2
Series [28] is described as follows: Mean residence time in Sprague-Dawley rat at 0.2 mg/kg, iv by LC-MS/MS analysis. Conditions: in vivo.
Series [29] can be described thus: Plasma concentration in Sprague-Dawley rat at 0.2 mg/kg, iv after 0.25 hrs by LC-MS/MS analysis.
Series [30] has as its target T1, Metabotropic glutamate receptor 1. The experiment in a line: Positive allosteric modulation of human mGlu1 receptor in HEK293 cells assessed as potentiation of glutamate-induced calcium mobiliztion by Fluo-4AM dye based fluorescence analysis relative to glutamate. The format is functional, cell-based.
Target sequence in this assay (Q13255 19-1194 limits assumed): as the sequence (Q13255 19-1194 limits assumed) above
For series [31], the system named is Plasma. In words: Metabolic stability in human plasma. The format is ADME, cell-free. In outline:
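Compound incubated at 10 μM in rat or human plasma at 37 °C. Samples taken at 0 and 4 h were analysed by mass spectrometry for parent and metabolites.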

The next series has as its system Hippocampus. In words: Toxic epileptiform activity in C57BL/6 mouse CA3 region of hippocampus assessed as frequency of spike activity at 50 uM by electrophysiolgy method (reference value: 0.94 +/- 0.06 Hz). The format is toxicity, tissue-based. In short, it runs like this: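 Mouse hippocampal slices with extracellular recording from the CA3 pyramidal cell body layer. Compound (10 μM) or DHPG (50 μM) was bath-applied, and the frequency of spontaneous spikes was compared with baseline. n = 6 per agent, paired t test.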

Series [32] has as its system Mus musculus. The experiment in a line: Toxicity in C57BL/6 mouse assessed as seizure activity at 1 or 3 mg/kg, ip administered as single dose measured after 5 mins. The following applies: in vivo.
The subject of series [33] is Mus musculus. The experiment in a line: Toxicity in C57BL/6 mouse assessed as seizure activity at 1 mg/kg, ip administered as single dose measured after 5 mins. The format is organism-based. The following applies: in vivo. In outline:
as §3

T3 sequence (Q14833 whole entry): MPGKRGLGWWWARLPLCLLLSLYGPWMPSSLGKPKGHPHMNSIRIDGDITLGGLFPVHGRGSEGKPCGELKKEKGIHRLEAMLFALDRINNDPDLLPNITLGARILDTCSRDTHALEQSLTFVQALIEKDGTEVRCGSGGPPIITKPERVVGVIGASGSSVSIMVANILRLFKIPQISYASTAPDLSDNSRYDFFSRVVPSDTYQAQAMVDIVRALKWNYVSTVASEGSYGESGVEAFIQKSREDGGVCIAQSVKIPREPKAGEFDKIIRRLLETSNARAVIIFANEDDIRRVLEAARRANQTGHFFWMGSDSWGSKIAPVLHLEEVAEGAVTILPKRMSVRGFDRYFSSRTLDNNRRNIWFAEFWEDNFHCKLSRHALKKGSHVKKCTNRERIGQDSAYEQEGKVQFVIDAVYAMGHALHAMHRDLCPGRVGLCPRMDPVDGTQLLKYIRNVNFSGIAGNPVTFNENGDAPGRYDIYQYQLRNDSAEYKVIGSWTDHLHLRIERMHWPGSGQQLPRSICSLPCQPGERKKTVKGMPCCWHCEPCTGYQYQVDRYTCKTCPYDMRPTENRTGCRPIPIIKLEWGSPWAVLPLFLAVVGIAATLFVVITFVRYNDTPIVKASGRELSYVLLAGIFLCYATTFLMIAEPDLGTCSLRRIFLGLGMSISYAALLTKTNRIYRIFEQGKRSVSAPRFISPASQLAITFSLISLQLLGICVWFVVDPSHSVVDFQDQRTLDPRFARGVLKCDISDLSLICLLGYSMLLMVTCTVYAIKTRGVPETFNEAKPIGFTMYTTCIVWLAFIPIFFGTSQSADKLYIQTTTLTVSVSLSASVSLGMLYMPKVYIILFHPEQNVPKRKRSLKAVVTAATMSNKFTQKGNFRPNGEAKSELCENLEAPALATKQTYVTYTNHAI

For `CC1(C)C2C(=O)N(c3ccc(NC(=O)c4ccccn4)cc3Cl)C(=O)C21` (stereo unspecified), the IC50 in series [1] amounted to 140 nM.
As to `Cc1ccoc1C(=O)Nc1ccc(N2C(=O)c3ccc(Cl)cc3C2=O)c(Cl)c1`, the Vdss in the series with Rattus norvegicus came to 1.76 L/kg. Further, the IC50 on Cytochrome P450 1A2, against Cytochrome P450 2D6, on Cytochrome P450 2C9 and at Cytochrome P450 3A4 was more than 30000 nM each time. Besides, the Activity was less than 20% in series [2] and “Non-toxic” with Mus musculus [19]. Besides, the fold change (FC) in series [3] was determined as 2; in series [5], 8.3; in series [11], 2; in series [12] it was 2; in series [13], 2; in series [20], 2. In addition, the fold change (FC) in [22] was determined as 2. Besides, the figures for the %max in series [4], in [18] and in [30] were 89%, 107% and 94%, respectively. In addition, the Drug metabolism result in the series on Plasma [6], in the series on Plasma [7], in the series with Plasma [10], with Plasma [14], with Plasma [15] and in the series with Plasma [17] was “metabolite_detected” each time. In addition, the Stability result in the series on Plasma [8] and in the series with Plasma [31] was “Unstable” in each case. In addition, the concentration with Brain is 1400 nM. Besides, the CLint scaled at 1 µM in series [9] turned out to be 2.9 mL/min/kg. The same molecule returned a clearance in [16] of 33 mL/min/kg. Further, the EC50 in [21] was 80.9 nM; in series [23] (read-out: EC50), 2250 nM; in series [23] (read-out: pEC50 (converted)) it was 2290 nM; in series [27], 113 nM. Also, the concentration at 0.25 h in series [24] is 108 ng/mL; in series [29], 173 ng/mL. In series [25], the Kp at 0.25 h is 0.63. Further, the half-life in series [26] was found to be 1.52 h. Moreover, the MRT in series [28] is 0.892 h.
`N[C@H](C(=O)O)c1cc(O)cc(O)c1`: the Activity in the series with Hippocampus worked out at 13.8 Hz.
`C[C@@H](NC(=O)c1ccc(C#Cc2cccc(F)c2)cn1)C(C)(C)O`: the Activity entry with Mus musculus [32] and in the series on Mus musculus [33] was “Toxic” each time.
